# Measured values: ChEMBL document CHEMBL1122366, “Potential antiatherosclerotic agents. 3. Substituted benzoic and non benzoic acid analogues of cetaben” (1983)
# Columns and labels:
# [1] = biological target: T1, Sterol O-acyltransferase 1 (Rattus norvegicus) (UniProt O70536); assay: In vitro inhibition of acyl coenzyme A:cholesterol acyltransferase; set-up: concentration or dose not given beside the values; conditions: concentration not given here
# T1 sequence (whole entry): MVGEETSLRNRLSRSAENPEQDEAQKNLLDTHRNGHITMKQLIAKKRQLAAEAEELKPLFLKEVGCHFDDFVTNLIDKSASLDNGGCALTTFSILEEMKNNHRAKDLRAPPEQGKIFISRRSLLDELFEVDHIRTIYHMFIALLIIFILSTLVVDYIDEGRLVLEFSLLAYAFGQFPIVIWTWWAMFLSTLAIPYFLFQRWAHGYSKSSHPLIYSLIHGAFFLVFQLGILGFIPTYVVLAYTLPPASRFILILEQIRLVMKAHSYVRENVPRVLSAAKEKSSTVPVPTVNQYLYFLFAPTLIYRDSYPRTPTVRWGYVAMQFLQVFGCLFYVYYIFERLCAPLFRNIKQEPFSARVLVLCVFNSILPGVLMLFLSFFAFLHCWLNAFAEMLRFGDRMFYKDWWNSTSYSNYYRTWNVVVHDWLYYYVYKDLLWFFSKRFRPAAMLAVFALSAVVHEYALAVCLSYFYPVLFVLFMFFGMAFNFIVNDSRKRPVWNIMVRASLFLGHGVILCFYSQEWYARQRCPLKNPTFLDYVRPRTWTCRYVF
# How it was run: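 Enzyme fatty acyl-CoA:cholesterol acyltransferase (ACAT), assayed in vitro at a single drug concentration of 5.2 μg/mL. The value is the mean percent inhibition of enzyme activity.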
# Rattus norvegicus [2] = assay: In vivo triglyceride lowering activity when dosed at 0.03 % of the diet; assay type: functional
# How it was run: (§1)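 Normal rats were dosed in the diet. Serum sterol and triglyceride levels were measured and expressed as the mean percent of control values. Significance versus control was reported at p < 0.05, 0.01 and 0.001.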
# Rattus norvegicus [3] = assay: In vivo sterol lowering activity when dosed as 0.01 % of the diet; assay type: functional; how it was run: as §1
# Rattus norvegicus [4] = assay: In vivo sterol lowering activity when dosed as 0.03 % of the diet; assay type: functional; how it was run: as §1
# Rattus norvegicus [5] = assay: In vivo sterol lowering activity at dose of 0.10 % of the diet; assay type: functional; how it was run: as §1
# Rattus norvegicus [6] = assay: In vivo triglyceride lowering activity when dosed as 0.01 % of the diet; assay type: functional; how it was run: as §1
# Rattus norvegicus [7] = assay: In vivo triglyceride lowering activity dosed at 0.10 % of the diet.; assay type: functional; how it was run: as §1
SMILES,inhibition [1] [%],"serum triglyceride level, percent of control (Rattus norvegicus [2]) [%]","serum sterol level, % of control (Rattus norvegicus [3]) [%]","serum sterol level, percent of control (Rattus norvegicus [4]) [%]","serum sterol level, percent of control (Rattus norvegicus [5]) [%]","serum triglyceride level, percent of control (Rattus norvegicus [6]) [%]","serum triglyceride, percent of control (Rattus norvegicus [7]) [%]"
CCCCCCCCCCCCCCCCNc1ccc(C(=O)NC(=O)c2ccccc2)cc1,0,<66,91,<80,<75,76,<58
CCCCCCCCCCCCCCCCNc1ccc(C(=O)OCC2CO2)cc1 (centres undefined),13,<60,92,<75,<75,<74,<53
CCCCCCCCCCCCCCCCNc1ccc(C(=O)NC(C)(C)C(=O)O)cc1,13,90,89,95,88,84,83
CCCCCCCCCCCCCCCCN(C(C)=O)c1ccc(C(=O)O)cc1,,107,105,105,103,109,121
CCCCCCCCCCCCCCCCN(C)c1ccc(C(=O)O)cc1,,<66,85,92,85,<81,56
CCCCCCCCCCCCCCCCNc1ccc(C(=O)O)c(Cl)c1,,109,100,95,95,113,101
CCCCCCCCCCCCCCCCCN(C)c1ccc(C(=O)O)cc1,,134,97,98,98,98,109
CCCCCCCCCCCCCCCCN(CC)c1ccc(C(=O)O)cc1,,<63,<74,<60,<86,<78,98
CCCCCCCCCCCCCCCCNc1ccc(C(=O)OCC(O)CO)cc1 (centres undefined),,<67,<85,<82,<71,<73,<45
CCCCCCCCCCCCCCCCN(C)c1ccc(C(=O)OCC)cc1,,<73,<70,84,<74,<64,78
CCCCCCCCCCCCCCCCCN(CC)c1ccc(C(=O)O)cc1,,108,98,98,95,126,106
CCCCCCCCCCCCCCCCN(CC(=O)O)c1ccc(C(=O)O)cc1,,100,105,109,93,105,99
CCCCCCCCCCCCCCCCCCN(CC)c1ccc(C(=O)O)cc1,,102,102,102,108,85,103
CCCCCCCCCCCCCCCCNc1ccc(CO)cc1,,117,98,95,95,110,91
CCCCCCCCCCCCCCCCNc1ccc(C(=O)OCC(O)CO)cc1.Cl (centres undefined),,<49,<88,92,<69,98,<30
CCCCCCCCCCCCCCCCNc1ccc(CC(=O)O)cc1,,81,93,87,87,76,<63
CCCCCCCCCCCCCCN(C(C)=O)c1ccc(C(=O)O)cc1,,80,95,<80,91,98,96
CCCCCCCCCCCCCCCCNc1ccc(C(=O)C[S+](C)[O-])cc1 (centres undefined),6,<55,95,95,,<64,
CCCCCCCCCCCCCCCCNc1ccc(C(=O)NS(=O)(=O)c2ccc(C)cc2)cc1,,<35,89,<56,<61,<86,<40
CCCCCCCCCCCCCCCCNc1ccc(C(=O)[N-]S(=O)(=O)c2ccc(C)cc2)cc1.[Na+],,<37,<64,<52,<48,<52,<32
CCCCCCCCCCCCCCCCN(CCCCCCCCCCCCCCCC)c1ccc(C(=O)O)c2ccccc12,,99,111,109,101,100,112
CCCCCCCCCCCCCCCCN(C(C)=O)c1ccc(COC(C)=O)cc1,,<71,97,93,95,<70,80
